Experimental findings from PMC4527528 (Chemistry & biology, 2015) are described below.

In data set [1] the target is T1, ABHD4 (Homo sapiens, UniProt Q8TB40).
T1 sequence (Q8TB40 1-342): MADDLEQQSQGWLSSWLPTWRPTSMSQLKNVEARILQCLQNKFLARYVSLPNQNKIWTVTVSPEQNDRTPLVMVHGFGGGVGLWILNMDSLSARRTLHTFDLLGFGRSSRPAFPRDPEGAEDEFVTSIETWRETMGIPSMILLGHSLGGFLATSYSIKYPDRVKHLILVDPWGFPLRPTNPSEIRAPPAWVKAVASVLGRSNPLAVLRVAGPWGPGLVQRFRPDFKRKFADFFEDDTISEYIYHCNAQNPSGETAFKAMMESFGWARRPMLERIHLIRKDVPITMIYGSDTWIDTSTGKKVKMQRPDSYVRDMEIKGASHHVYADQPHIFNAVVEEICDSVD
The data set can be described thus: ABPP-SILAC, in situ treatment of PC3 cells. To be noted: 4 h, FP-biotin probe. Type of data set: cell-based. The method, boiled down: (§1)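 Heavy-isotope PC3 cells (RPMI plus serum, grown to confluency) get fresh medium with test compound; light cells get DMSO. Incubated 4 h at 37 °C, 5% CO2, then PBS-washed and sonicated in PBS. Proteomes (2 mg/mL) labelled with FP-biotin (2.5 µM, 1 h) or ABC45 (5 µM, 1 h), then CuAAC to biotin-azide. Heavy and light combined, streptavidin-enriched, trypsin-digested on bead, analysed by LC-MS/MS; SILAC ratios; two independent experiments.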

Data set [2] addresses T2, PPT1 (Homo sapiens, UniProt P50897).
T2 sequence (P50897 28-306): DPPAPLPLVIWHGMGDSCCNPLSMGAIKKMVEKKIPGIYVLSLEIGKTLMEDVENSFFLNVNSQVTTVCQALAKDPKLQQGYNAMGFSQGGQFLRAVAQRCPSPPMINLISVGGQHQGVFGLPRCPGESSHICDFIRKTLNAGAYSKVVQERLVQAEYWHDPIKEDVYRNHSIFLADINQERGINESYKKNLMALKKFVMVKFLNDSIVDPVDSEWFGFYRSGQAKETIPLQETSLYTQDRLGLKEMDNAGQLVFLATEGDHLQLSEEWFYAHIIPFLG
The data set can be described thus: ABPP-SILAC with ABC45 probe, in situ treatment of PC3 cells. Type of data set: cell-based. To be noted: 1 µM, 4 h, ABC45 probe (5 µM, 1 h). The essentials: as §1

The target in data set [3] is T1, ABHD4. The data set can be described thus: Gel-based competitive ABPP. Type of data set: biochemical. As to conditions: combined transfected HEK293T lysate.
For the next data set, the target named is T3, ABHD3 (Homo sapiens, UniProt Q8WU67).
T3 sequence (Q8WU67 1-409): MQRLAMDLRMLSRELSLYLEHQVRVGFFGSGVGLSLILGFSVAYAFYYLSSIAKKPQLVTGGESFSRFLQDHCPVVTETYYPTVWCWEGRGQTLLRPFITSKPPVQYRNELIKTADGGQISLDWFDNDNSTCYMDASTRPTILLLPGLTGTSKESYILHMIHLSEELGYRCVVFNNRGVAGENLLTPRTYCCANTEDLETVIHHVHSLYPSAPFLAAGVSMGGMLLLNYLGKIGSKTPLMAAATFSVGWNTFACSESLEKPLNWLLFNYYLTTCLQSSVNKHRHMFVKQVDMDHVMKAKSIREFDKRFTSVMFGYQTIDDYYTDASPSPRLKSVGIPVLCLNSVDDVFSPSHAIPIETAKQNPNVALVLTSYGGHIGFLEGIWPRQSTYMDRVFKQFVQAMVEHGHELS
The data set can be described thus: ABPP-SILAC, in situ treatment of PC3 cells. Type of data set: cell-based. To be noted: 4 h, FP-biotin probe. The method, boiled down:
as §1

Data set [4] concerns the target T2, PPT1. The data set can be described thus: In situ competitive ABPP. Type of data set: cell-based. As to conditions: transfected HEK293T cells. The method, boiled down: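 HEK293T cells transiently transfected with human PPT1 are grown to confluency in DMEM plus serum. Treated in fresh medium with test compound or DMSO, 4 h, 37 °C, 5% CO2. Washed, sonicated in PBS, and lysates labelled with the ABC45 click probe. Rhodamine-azide added by CuAAC; PNGaseF deglycosylation for the blockade test; SDS-PAGE and in-gel fluorescence.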

For data set [5], the target named is T4, PPT1 (Mus musculus, UniProt O88531).
T4 sequence (O88531 28-306): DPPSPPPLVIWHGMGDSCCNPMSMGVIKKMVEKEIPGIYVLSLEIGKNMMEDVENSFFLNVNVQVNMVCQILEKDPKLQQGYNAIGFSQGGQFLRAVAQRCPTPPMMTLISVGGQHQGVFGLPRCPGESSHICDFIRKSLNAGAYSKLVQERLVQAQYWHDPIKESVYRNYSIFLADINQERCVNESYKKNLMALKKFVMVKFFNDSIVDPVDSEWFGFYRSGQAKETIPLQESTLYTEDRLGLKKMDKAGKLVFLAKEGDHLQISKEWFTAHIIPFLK
The data set can be described thus: In vivo gel-based ABPP of mouse tissues. As to conditions: C57BL6 mice, intraperitoneal, 4 h, central and peripheral tissues. The essentials:
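C57Bl/6 mice dosed intraperitoneally across 1–40 mg/kg in saline/ethanol/emulphor 18:1:1 (v/v/v), or vehicle. After 4 h, isoflurane anaesthesia, cervical dislocation and tissue harvest. Tissue proteomes (1 mg/mL) labelled with ABC45 (1 µM, 60 min) and rhodamine-azide by CuAAC, PNGaseF-treated after labelling, resolved by SDS-PAGE and scanned for fluorescence.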

For data set [6], the target named is T1, ABHD4. Format: biochemical. As to conditions: in vitro, lysates from ABHD4-transfected HEK293T cells.
In another data set the target is T5, endogenous PPT1 (Homo sapiens, UniProt P50897).
T5 sequence (P50897 28-306): T2 sequence (P50897 28-306)
The data set can be described thus: MU-6S-Palm-βD-Glc substrate assay after in situ treatment of PC3 cells. Type of data set: cell-based. As to conditions: 500 nM, 4 h. The method, boiled down:
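PC3 cells (RPMI plus serum, confluent) treated in situ with test compound or DMSO for 4 h at 37 °C, 5% CO2, then washed and sonicated in PBS. Lysate PPT1 activity measured with MU-6S-Palm-βD-Glc: thioester hydrolysis, then sweet almond β-glucosidase releases 4-methylumbelliferone, read by fluorescence. Activity compared with DMSO controls; three independent experiments.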

Another data set is described as follows: Cytotoxicity. Type of data set: cell-based. As to conditions: read-out: cell toxicity IC50.
For the next data set, the system named is serine hydrolases. In words: ABPP-SILAC serine hydrolase selectivity profile in PC3 cells. Type of data set: cell-based, human. As to conditions: PC3 cells in situ, 1 or 0.1 µM, 4 h; ABHD6 and CPVL. The essentials: as §1

Take `COc1ccc(N2CCN(C(=O)ON3C(=O)C4CN(Cc5ccc(Oc6ccccc6)cc5)CCN4C3=O)CC2)cc1` (centres unmarked) [ABC34]: at ABHD4 [1] (1 µM), the “inhibition of ABHD4” value is recorded as “completely inhibited”. Further, the “inhibition of PPT1” value at PPT1 [2] is “more than 90%”. For the same compound, at ABHD4 [3], the “preference for ABHD4 over ABHD3” value is given as “preferentially inhibited ABHD4 over ABHD3”. In addition, at ABHD3 (1 µM), the “inhibition of ABHD3” value is listed as ~ 80%. In addition, on PPT1 [4] (5 µM, 4 h), the “blockade of ABC45 reactivity of recombinant human PPT1” value is recorded as “blocked”.
For the compound `COc1ccc(N2CCN(C(=O)ON3C(=O)C4CN(CC5CCN(Cc6ccccc6)CC5)CCN4C3=O)CC2)cc1` (centres unmarked) [ABC44], on PPT1 [5], the “dose producing near-complete blockade of PPT1” value was in the range of 1 to 5 mg/kg. Further, the “effect on NAPE hydrolysis activity of ABHD4” value on ABHD4 [6] is recorded as “neither ABC44 (17) nor the LYPLA1/2 inhibitor JJH254 (7) altered”. Moreover, on endogenous PPT1, the “4-MU-6S-Palm-βD-Glc hydrolysis activity compared to DMSO-treated control cells” value is on record as “substantial reductions” and the “reduction in endogenous PPT1 activity” value is 90%. In addition, in “Cytotoxicity”, the IC50 (usually the point on the concentration scale where inhibition reaches its midpoint) was more than 50 µM. Further, the “cross-reactive serine hydrolase activities” value in the data set with serine hydrolases was “two of the >40 quantified SH activities”. Moreover, the “in situ inhibition of hPPT1” value on PPT1 [4] (200 nM) was “complete inhibition”.
Consider `O=C(ON1C(=O)C2CN(Cc3ccc(Oc4ccccc4)cc3)CCN2C1=O)N1CCC(c2ccccc2)CC1` (centres unmarked) [ABC47], for which the “inhibition of ABHD4” value on ABHD4 [1] (0.5 µM) was “inhibit both ABHD3 and ABHD4”. Also, the “inhibition of ABHD3” value at ABHD3 (0.5 µM) is “inhibit both ABHD3 and ABHD4”.
